PTEN del growth – suppresses growth of cells with PTEN deletion; HCT116 PTEN-null viability, CellTiter-Glo, 60 h; hits give low values; viability, % at 10 µM; 140,000 compounds, 1.2% hits; AID 827;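 active = viability at or below a set limit, 4 SD under the median of all tested compounds, cut at about 3.7% in these data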;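 note: PTEN knockout HCT116 line with beta catenin targeted HCT116 as companion control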
Fibroblast inh – blocks proliferation of human lung fibroblasts; LL 47 human lung fibroblast viability, ATP luminescence; hits give low values; viability, % at 10 µM; 85,000 compounds, 1.1% hits; AID 719;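 active = viability at or below 50% in the single dose screen; inactive = viability above 50%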;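 note: compound exposure lasted 72 h before the ATP readout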
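Material: Human LL 47 lung fibroblast cells | Input: 1,150 cells/well | Buffer or medium: IMEM plus 15% FBS | Compound dosing: 0.1% DMSO in all compound wells | Times: Overnight cell rest, 72 h compound treatment at 37 °C | Signal: CellTiter-Glo luminescence measuring cellular ATP | Measure: % viability versus median cells-only luminescence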
H69AR growth 86K – growth inhibitors of human H69AR lung tumor cells; H69AR lung tumor viability, ATP luminescence, 72 h; hits give low values; viability, % at 10 µM; 85,000 compounds, 6% hits;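 active = viability at or below 40%; inactive = viability above 40%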;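 note: multidrug resistant small cell line overexpressing MRP-1 efflux transporter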
bCat KO growth – beta-catenin-lacking colon tumor cell growth suppression; HCT116 beta-catenin knockout viability, CellTiter-Glo, 60 h; hits give low values; viability, % at 10 µM; 140,000 compounds, 1.5% hits;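 active = viability at or under a set limit, the compound median less 4 SD, cut at about 6% in these data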
HUVEC inhibit – blocks proliferation of human endothelial cells. HUVEC proliferation, CellTiter-Glo luminescence, 72 h; hits give low values. viability, % at 10 µM (by protocol). 86,000 compounds, 1.1% hits. AID 648;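 active = viability at or below 30%; inactive = viability above 30%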
Hits are given with their value; - = inactive; . = not tested or not shown. Many of the other results were omitted from the sample, so hits are more common in it than they were.

SMILES | PTEN del growth | Fibroblast inh | H69AR growth 86K | bCat KO growth | HUVEC inhibit
Cc1nc(-c2ccc3c(c2)OCO3)cs1 | - | - | - | - | -
Cc1ccc(C2CC(=O)c3cnn(-c4nc(C)cc(C)n4)c3C2)cc1 (stereo unspecified) | - | . | . | - | .
COC(=O)c1ccc(/C=C/C(=O)c2cccc(OC)c2)cc1 | 1.9 | . | . | 2.1 | .
O=C(CSC1=NCCN1)NC12CC3CC(CC(C3)C1)C2 | - | - | 15.5 | - | -
COC(=O)c1ccccc1NC(=O)c1cc([N+](=O)[O-])nn1Cc1ccccc1 | - | . | . | - | .
O=C(NCc1ccco1)C1CC(c2c(Cl)cccc2Cl)=NO1 (stereo unspecified) | - | . | . | - | .
N=c1c2c(ncn1Cc1ccco1)Oc1c(ccc3ccccc13)C2c1ccccc1 (stereo unspecified) | 1.6 | . | . | 1.3 | .
c1ccc(-c2oc3ncnc(NCCN4CCOCC4)c3c2-c2ccccc2)cc1 | - | - | 36 | - | -
CCOC(=O)C1=C(C)n2c(s/c(=C/c3cccc([N+](=O)[O-])c3)c2=O)=NC1c1ccc(O)c(OC)c1 (stereo unspecified) | - | 17 | 3.2 | 1.9 | 7.4
Cc1ccc(OC2=NS(=O)(=O)c3ccccc32)cc1 | - | - | 31 | - | -
Cc1ccccc1N1C(=O)CC(Sc2nnc(-c3ccccc3)o2)C1=O (stereo unspecified) | - | 46 | 1.8 | - | -
COc1ccccc1-c1nnc(SCC(=O)Nc2nc(-c3ccccc3)cs2)n1C | - | - | - | - | -
C=CCn1c(COc2cccc(C)c2)nnc1SCn1nnc2ccccc2c1=O | - | . | . | - | .
COc1ccc([N+](=O)[O-])cc1NC(=S)NC(NC(=O)Cc1ccc(OC)c(OC)c1)C(Cl)(Cl)Cl (stereo unspecified) | - | . | . | 4.9 | .
Clc1ccc(C2C3=C(Nc4ncnn42)c2ccccc2CC3)cc1 (stereo unspecified) | - | - | 13 | - | -
COc1cc(/C=N/NC(=S)Nc2cccc(S(=O)(=O)N(C)C)c2)ccc1O | - | . | . | - | .
COc1cccc(C(=O)N2C(C(=O)O)CSC2c2ccccc2Cl)c1 (stereo unspecified) | - | . | . | - | .
CCCn1c2ccccc2c2nnc(SC(CC)C(=O)Nc3sc4c(c3C#N)CCCC4)nc21 (stereo unspecified) | - | . | . | - | .
COC(=O)c1c(-c2ccc(Br)cc2)noc1N | - | - | 29 | - | -
Cc1cc(C)c(O)c(-c2cc(C(=O)NCc3ccccc3)[nH]n2)c1 | - | - | - | - | -
CCOC(=O)C1CCN(C(=O)c2sc3nc(-c4ccc(F)cc4)cn3c2C)CC1 | - | - | 35 | - | -
COc1ccc(CNC(=O)C2CC(c3cccc(OC)c3)=NO2)cc1 (stereo unspecified) | - | - | - | - | -
Cc1cccc(-c2nc(CN3CCCC(C(=O)NC4CCCCCC4)C3)c(C)o2)c1 (stereo unspecified) | - | - | 40 | - | -
Oc1ccccc1-c1nc(NCc2ccco2)c2ccccc2n1 | - | - | 36 | - | -
COc1ccc(S(=O)(=O)Nc2cc3c4c(oc3c3ccccc23)CC(C)(C)CC4=O)cc1 | - | - | 15 | - | -
SMILES | PTEN del growth | Fibroblast inh | H69AR growth 86K | bCat KO growth | HUVEC inhibit
CCSc1cc(N2CCCC2)nc(-c2ccccc2Cl)n1 | - | . | . | - | .
COc1nc(Nc2nc3ccccc3c(=O)[nH]2)nc2ccc(C)cc12 | . | 6.7 | 14 | . | 2.6
Cc1nc(C(F)(F)F)nc(Nc2ccc(N=Nc3ccccc3)cc2)c1C#N | - | . | . | - | .
COc1ccc(N2C(=O)/C(=C/c3ccc([N+](=O)[O-])cc3)C=C2c2ccccc2)cc1 | - | - | 21 | - | -
O=C1N(Nc2ccccc2)C(c2ccc(Br)cc2)C12CCCCC2 (stereo unspecified) | - | - | 19 | - | -
CCC(=O)OCCCCCCOc1ccc(C(=O)O)cc1 | - | . | . | - | .
CCN1CCN(c2ncc(C(=O)N3CCN(c4ccccc4OC)CC3)c3ccccc23)CC1 | . | - | - | . | -
Cc1nnc(SCC(=O)Nc2ccccc2C(=O)NC2CC2)s1 | - | . | . | - | .
CCOc1ccccc1NC(=O)/C=C/C(N)=O | - | - | 1.3 | - | -
CN(C)S(=O)(=O)n1cnc2ccccc21 | - | - | - | - | -
Fc1ccc(Nc2nc(N3CCOCC3)c3ccccc3n2)cc1 | . | - | 34.6 | . | -
CC(C)(C)c1ccc(OCC(=O)N/N=C/c2cc(Br)ccc2OC(=O)c2ccco2)cc1 | - | . | . | 4.8 | .
O=C1C(=O)c2ccc(-c3ccccc3)cc2-c2ccccc21 | 0.1 | 2.7 | 1.5 | 0.1 | 2.2
Cc1cc(C(=O)Nc2sc3c(c2C#N)CCC(C)C3)cs1 (stereo unspecified) | - | - | 19.3 | - | -
CC(=O)Oc1c(Cl)c(N2CCOCC2)c(OC(C)=O)c2ccccc12 | - | - | 1.9 | - | -
O=C(CC1(O)C(=O)N(Cc2ccc3c(c2)OCO3)c2ccccc21)c1ccccc1 (stereo unspecified) | - | . | 14 | - | -
CC(C)(C)SCCNC(=O)Nc1ccccc1 | - | . | . | - | .
Cn1c(N/N=C/c2c[nH]c3ccccc23)nc2ccccc21 | 0.9 | . | . | 1.5 | .
Cc1ccc([N+](=O)[O-])cc1N(CC(=O)Nc1ccc(S(=O)(=O)Nc2cccc(C(F)(F)F)c2)cc1)S(C)(=O)=O | - | . | . | - | .
O=C(OCc1ccccc1)C1=[N+]([O-])OC(C(=O)OCc2ccccc2)C1c1c[nH]c2ccccc12 (stereo unspecified) | - | - | 5.6 | - | -
Cn1c(=O)cc(SCC(=O)NCc2ccco2)c2ccccc21 | - | - | - | - | -
c1ccc(-c2oc3ncnc(NCCCn4ccnc4)c3c2-c2ccccc2)cc1 | - | - | 29 | - | -
CCNc1nc(CSc2ccccc2)nc2sc(C)c(C)c12 | - | . | . | - | .
COc1ccccc1NC(=O)N1CCC(c2nc3cc(C)c(C)cc3[nH]2)CC1 | - | 48 | 27 | - | -
COc1cccc(C(=O)/C=C/c2ccc(OCC#N)c(OC)c2)c1 | 2.5 | . | . | 3.6 | .
SMILES | PTEN del growth | Fibroblast inh | H69AR growth 86K | bCat KO growth | HUVEC inhibit
CCCn1c(CC)nc([N+](=O)[O-])c1S(=O)(=O)c1ccccc1 | 1.2 | . | . | 1.4 | .
COc1cccc([C@@H]2Oc3ccc(OC)cc3C(=O)[C@H]2O)c1 | - | . | . | 5.3 | .
CCC(/C=N/NC(=O)C(N)=O)CC | - | . | . | - | .
CCCNC(=S)N1CCN(CC)CC1 | - | . | . | - | .
COc1ccc(-c2nnc(SCc3nnc(-c4ccccc4)o3)n2-c2ccccc2)cc1 | - | - | 2.6 | - | -
Cc1cc(C)cc(NC2=NC3(CCCCC3)N=C(N)N2)c1 | - | - | 18 | - | -
O=C(c1ccco1)N1CCN(C(=O)c2cc(-c3ccncc3)nc3ccc(Br)cc23)CC1 | . | - | 39 | . | -
CCCCOc1ccc(C(=O)N/N=C/c2ccc(OCCN3CCCCC3)c(OC)c2)cc1 | - | . | . | - | .
COc1cc(/C=c2\sc3n(c2=O)C(c2ccccc2)C(c2ccccc2)=NN=3)ccc1O (stereo unspecified) | - | - | - | - | -
COc1ccc(COc2ccccc2C(=O)NCc2ccccc2)cc1F | - | . | . | - | .
CCOc1ncccc1C(=O)OCc1cc(=O)n2c(n1)sc1ccccc12 | . | - | - | . | -

Compound activity: PubChem BioAssay, SRMLSC
